In ChEMBL document CHEMBL1806364, “Discovery of vinylogous carbamates as a novel class of β-ketoacyl-acyl carrier protein synthase III (FabH) inhibitors” (Bioorg Med Chem, 2011):
In brackets after ≈: the same amount, converted by molar mass.

Legend:
Bacillus subtilis = assay: Antibacterial activity against Bacillus subtilis after 24 hrs by MTT assay; format: functional
How it was run: (§1)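 Broth microdilution in Mueller-Hinton medium. Compound stock 100 µg/mL in DMSO, serially diluted into medium. Inoculum about 10⁵ cfu/mL, incubated 37 °C for 24 h. After visual MIC reading, MTT (2 mg/mL in PBS pH 7.4) added, 4–5 h at room temperature. Dye extracted with isopropanol containing 5% 1 mol/L HCl for 12 h, OD read at 550 nm.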

Staphylococcus aureus = assay: Antibacterial activity against Staphylococcus aureus after 24 hrs by MTT assay; format: functional; how it was run: as §1
[1] = Toxicity in erythrocytes assessed as hemolytic activity; format: cell-based; details: erythrocyte
Escherichia coli = assay: Antibacterial activity against Escherichia coli after 24 hrs by MTT assay; format: functional; how it was run: as §1
[2] = molecular target: T1, 3-oxoacyl-[acyl-carrier-protein] synthase 3 (Escherichia coli, UniProt C3TDZ2); assay: Inhibition of Escherichia coli FabH expressed in Escherichia coli DH10B cells assessed as incorporation of 3[H] after 25 mins by liquid scintillation
T1 sequence (C3TDZ2 whole entry): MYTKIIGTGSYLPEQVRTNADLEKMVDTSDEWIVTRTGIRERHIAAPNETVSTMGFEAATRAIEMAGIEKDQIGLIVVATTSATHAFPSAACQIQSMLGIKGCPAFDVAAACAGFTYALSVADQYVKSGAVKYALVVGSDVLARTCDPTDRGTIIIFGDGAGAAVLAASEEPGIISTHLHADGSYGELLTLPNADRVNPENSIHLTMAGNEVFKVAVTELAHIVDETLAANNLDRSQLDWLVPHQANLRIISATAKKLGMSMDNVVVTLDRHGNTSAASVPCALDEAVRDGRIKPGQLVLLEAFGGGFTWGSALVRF
How it was run: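 Native E. coli FabH overexpressed from pET30 in DH10B cells and purified by Q-Sepharose, MonoQ and hydroxyapatite chromatography. Reaction mix contains 0.25 mM MgCl₂, acetyl-CoA, 0.5 mM NADH and 0.5 mM NADPH, run 25 min. Stopped with ice-cold 50% TCA, protein pelleted, washed with 10% TCA, dissolved in 0.5 M NaOH. Incorporated ³H counted by liquid scintillation. DMSO at most 2% final; IC50 determined.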

Pseudomonas fluorescens = assay: Antibacterial activity against Pseudomonas fluorescens after 24 hrs by MTT assay; format: functional; how it was run: as §1

SMILES	MIC (Bacillus subtilis)	MIC (Staphylococcus aureus)	LC30 [1]	MIC (Escherichia coli)	IC50 [2]	MIC (Pseudomonas fluorescens)
CCOC(=O)/C(=C\Nc1ccc(Br)cc1)c1ccc(OCc2ccccc2)cc1	50 µg/mL (≈ 111 µM)	25 µg/mL (≈ 55.3 µM)	> 10000 µg/mL	1.56 µg/mL (≈ 3.45 µM)	3.3 µM	1.56 µg/mL (≈ 3.45 µM)
CCOC(=O)/C(=C/Nc1ccc(C)cc1)c1ccc(OCc2ccccc2)cc1	> 50 µg/mL	> 50 µg/mL	–	> 50 µg/mL	–	> 50 µg/mL
CCOC(=O)/C(=C/Nc1ccc(F)cc1F)c1ccc(OCc2ccccc2)cc1	12.5 µg/mL (≈ 30.5 µM)	12.5 µg/mL (≈ 30.5 µM)	–	25 µg/mL (≈ 61.1 µM)	–	25 µg/mL (≈ 61.1 µM)
CCOC(=O)/C(=C\Nc1ccccc1F)c1ccc(OCc2ccccc2)cc1	> 50 µg/mL	25 µg/mL (≈ 63.9 µM)	–	12.5 µg/mL (≈ 31.9 µM)	–	25 µg/mL (≈ 63.9 µM)
CCOC(=O)/C(=C/Nc1ccccc1F)c1ccc(OCc2ccccc2)cc1	> 50 µg/mL	> 50 µg/mL	–	25 µg/mL (≈ 63.9 µM)	–	> 50 µg/mL
CCOC(=O)/C(=C\Nc1ccc(C(C)C)cc1)c1ccc(OCc2ccccc2)cc1	25 µg/mL (≈ 60.2 µM)	12.5 µg/mL (≈ 30.1 µM)	–	3.12 µg/mL (≈ 7.52 µM)	–	3.12 µg/mL (≈ 7.52 µM)
CCOC(=O)/C(=C\Nc1ccc(Br)cc1Br)c1ccc(OCc2ccccc2)cc1	25 µg/mL (≈ 47.1 µM)	25 µg/mL (≈ 47.1 µM)	> 10000 µg/mL	12.5 µg/mL (≈ 23.5 µM)	24 µM	12.5 µg/mL (≈ 23.5 µM)
CCOC(=O)/C(=C\Nc1ccc(Cl)cc1Cl)c1ccc(OCc2ccccc2)cc1	25 µg/mL (≈ 56.5 µM)	25 µg/mL (≈ 56.5 µM)	–	25 µg/mL (≈ 56.5 µM)	–	25 µg/mL (≈ 56.5 µM)
CCOC(=O)/C(=C/Nc1ccc(Br)cc1Br)c1ccc(OCc2ccccc2)cc1	12.5 µg/mL (≈ 23.5 µM)	12.5 µg/mL (≈ 23.5 µM)	–	3.13 µg/mL (≈ 5.89 µM)	–	12.5 µg/mL (≈ 23.5 µM)
CCOC(=O)/C(=C/Nc1ccc(C(C)C)cc1)c1ccc(OCc2ccccc2)cc1	12.5 µg/mL (≈ 30.1 µM)	25 µg/mL (≈ 60.2 µM)	> 10000 µg/mL	6.25 µg/mL (≈ 15 µM)	8.5 µM	6.25 µg/mL (≈ 15 µM)
CCOC(=O)/C(=C\Nc1ccccc1)c1ccc(OCc2ccccc2)cc1	25 µg/mL (≈ 66.9 µM)	50 µg/mL (≈ 134 µM)	–	12.5 µg/mL (≈ 33.5 µM)	–	25 µg/mL (≈ 66.9 µM)
CCOC(=O)/C(=C\Nc1ccc(Cl)cc1)c1ccc(OCc2ccccc2)cc1	25 µg/mL (≈ 61.3 µM)	25 µg/mL (≈ 61.3 µM)	–	12.5 µg/mL (≈ 30.6 µM)	–	6.25 µg/mL (≈ 15.3 µM)
CCOC(=O)/C(=C/Nc1ccc(Br)cc1)c1ccc(OCc2ccccc2)cc1	> 50 µg/mL	> 50 µg/mL	> 10000 µg/mL	> 50 µg/mL	43 µM	> 50 µg/mL
CCOC(=O)/C(=C/Nc1ccc(F)cc1)c1ccc(OCc2ccccc2)cc1	25 µg/mL (≈ 63.9 µM)	12.5 µg/mL (≈ 31.9 µM)	–	6.25 µg/mL (≈ 16 µM)	–	12.5 µg/mL (≈ 31.9 µM)
NC[C@H]1O[C@H](O[C@H]2[C@H](O)[C@@H](O[C@H]3O[C@H](CO)[C@@H](O)[C@H](N)[C@H]3O)[C@H](N)C[C@@H]2N)[C@H](N)[C@@H](O)[C@@H]1O [BEKANAMYCIN]	0.39 µg/mL (≈ 0.807 µM)	1.56 µg/mL (≈ 3.23 µM)	–	3.12 µg/mL (≈ 6.46 µM)	–	3.12 µg/mL (≈ 6.46 µM)
CCOC(=O)/C(=C/Nc1ccccc1)c1ccc(OCc2ccccc2)cc1	25 µg/mL (≈ 66.9 µM)	25 µg/mL (≈ 66.9 µM)	–	6.25 µg/mL (≈ 16.7 µM)	–	6.25 µg/mL (≈ 16.7 µM)
CCOC(=O)/C(=C/Nc1ccc(Cl)cc1)c1ccc(OCc2ccccc2)cc1	25 µg/mL (≈ 61.3 µM)	> 50 µg/mL	–	25 µg/mL (≈ 61.3 µM)	–	25 µg/mL (≈ 61.3 µM)
CCOC(=O)/C(=C\Nc1ccc([N+](=O)[O-])cc1)c1ccc(OCc2ccccc2)cc1	> 50 µg/mL	> 50 µg/mL	–	3.12 µg/mL (≈ 7.47 µM)	–	6.25 µg/mL (≈ 14.9 µM)
CCOC(=O)/C(=C/Nc1ccc(Cl)cc1Cl)c1ccc(OCc2ccccc2)cc1	> 50 µg/mL	> 50 µg/mL	–	25 µg/mL (≈ 56.5 µM)	–	25 µg/mL (≈ 56.5 µM)
CCOC(=O)/C(=C\Nc1ccc(F)cc1)c1ccc(OCc2ccccc2)cc1	25 µg/mL (≈ 63.9 µM)	> 50 µg/mL	> 10000 µg/mL	3.12 µg/mL (≈ 7.98 µM)	8.2 µM	3.12 µg/mL (≈ 7.98 µM)
CCOC(=O)/C(=C/Nc1ccccc1Cl)c1ccc(OCc2ccccc2)cc1	25 µg/mL (≈ 61.3 µM)	12.5 µg/mL (≈ 30.6 µM)	–	25 µg/mL (≈ 61.3 µM)	–	> 50 µg/mL
CCOC(=O)/C(=C\Nc1ccc(C)cc1)c1ccc(OCc2ccccc2)cc1	25 µg/mL (≈ 64.5 µM)	25 µg/mL (≈ 64.5 µM)	> 10000 µg/mL	0.78 µg/mL (≈ 2.01 µM)	2.6 µM	1.56 µg/mL (≈ 4.03 µM)
CCOC(=O)/C(=C\Nc1ccccc1Cl)c1ccc(OCc2ccccc2)cc1	> 50 µg/mL	> 50 µg/mL	> 10000 µg/mL	12.5 µg/mL (≈ 30.6 µM)	28 µM	25 µg/mL (≈ 61.3 µM)
CCOC(=O)/C(=C/Nc1ccc([N+](=O)[O-])cc1)c1ccc(OCc2ccccc2)cc1	> 50 µg/mL	> 50 µg/mL	–	> 50 µg/mL	–	> 50 µg/mL
CCOC(=O)/C(=C\Nc1ccc(F)cc1F)c1ccc(OCc2ccccc2)cc1	> 50 µg/mL	> 50 µg/mL	–	6.25 µg/mL (≈ 15.3 µM)	–	12.5 µg/mL (≈ 30.5 µM)
